Data taken from article PMC7433031 (European journal of medicinal chemistry, 2020).
Each block holds one molecule with its values, some of them ahead of it.

What was measured:
[1] = tested on: MOLT-4 T-ALL cells; assay: MOLT-4 cell viability assay; assay type: cell-based, human
[2] = molecular target: BCL-XL (Homo sapiens, UniProt Q07817); assay: Western blot of BCL-XL protein levels in MOLT-4 cells; assay type: cell-based; conditions: 100 nM, 16 h, Western blot (Figure 3)
In short: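 MOLT-4 cells were treated for 16 h with test compound (100 nM for VHL-based, 50 nM for CRBN-based, or a concentration series for DC50). Other runs used 100 nM over a time course, or 16 h exposure followed by washout into drug-free medium. Some cells were pretreated 2 h with 10 μM pomalidomide or 1 μM MG-132. Immunoblot bands were normalized to β-actin and expressed as % remaining versus vehicle.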

BCL-XL, sequence (Q07817 whole entry): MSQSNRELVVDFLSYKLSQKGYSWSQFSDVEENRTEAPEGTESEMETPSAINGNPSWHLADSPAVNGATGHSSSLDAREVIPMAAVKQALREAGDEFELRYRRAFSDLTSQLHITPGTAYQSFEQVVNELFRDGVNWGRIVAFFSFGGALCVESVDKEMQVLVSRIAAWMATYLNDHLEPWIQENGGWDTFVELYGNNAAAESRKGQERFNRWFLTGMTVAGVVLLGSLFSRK

Molecule: CC1(C)CCC(c2ccc(Cl)cc2)=C(CN2CCN(c3ccc(C(=O)NS(=O)(=O)c4ccc(N[C@H](CCN5CCN(C(=S)NCCOCCOCCNc6cccc7c6C(=O)N([C@@H]6CCC(=O)NC6=O)C7=O)CC5)CSc5ccccc5)c(S(=O)(=O)C(F)(F)F)c4)cc3)CC2)C1 (racemic) [Compound 11b, 4-(4-((2-(4-Chlorophenyl)-5,5-dimethylcyclohex-1-enyl)methyl)piperazin-1-yl)-N-(4-((2R)-4-(4-(2-(2-(2-(2-(2,6-dioxopiperidin-3-yl)-1,3-dioxoisoindolin-4-ylamino)ethoxy)ethoxy)ethylcarbamothioyl)piperazin-1-yl)-1-(phenylthio)butan-2-ylamino)-3-(trifluoromethylsulfonyl)phenylsulfonyl)benzamide]
fold decrease in potency compared to 11a ([1]; MOLT-4, versus 11a): ~ 6 fold

Molecule: Cc1ncsc1-c1ccc([C@H](C)NC(=O)[C@@H]2C[C@@H](O)CN2C(=O)[C@@H](NC(=O)CCOCCC(=O)N2CCN(CC[C@H](CSc3ccccc3)Nc3ccc(S(=O)(=O)NC(=O)c4ccc(N5CCN(CC6=C(c7ccc(Cl)cc7)CCC(C)(C)C6)CC5)cc4)cc3S(=O)(=O)C(F)(F)F)CC2)C(C)(C)C)cc1 [Compound 3a, (2S,4R)-1-((S)-2-(3-(3-(4-((R)-3-((4-(N-(4-(4-((4’-Chloro-4,4-dimethyl-3,4,5,6-tetrahydro-[1,1’-biphenyl]-2-yl)methyl)piperazin-1-yl)benzoyl)sulfamoyl)-2-((trifluoromethyl)sulfonyl)phenyl)amino)-4-(phenylthio)butyl)piperazin-1-yl)-3-oxopropoxy)propanamido)-3,3-dimethylbutanoyl)-4-hydroxy-N-((S)-1-(4-(4-methylthiazol-5-yl)phenyl)ethyl)pyrrolidine-2-carboxamide]
times less potent than 1e in MOLT-4 cell viability ([1]; MOLT-4, versus 1e): ~ 4 times

BCL-XL degradation in MOLT-4 cells at 100 nM [2]: weak BCL-XL degradation
Molecule: Cc1ncsc1-c1ccc([C@H](C)NC(=O)[C@@H]2C[C@@H](O)CN2C(=O)[C@@H](NC(=O)CCCCCC(=O)N(C)CC[C@H](CSc2ccccc2)Nc2ccc(S(=O)(=O)NC(=O)c3ccc(N4CCN(CC5=C(c6ccc(Cl)cc6)CCC(C)(C)C5)CC4)cc3)cc2S(=O)(=O)C(F)(F)F)C(C)(C)C)cc1 [Compound 5, N^1-((R)-3-((4-(N-(4-(4-((4’-Chloro-4,4-dimethyl-3,4,5,6-tetrahydro-[1,1’-biphenyl]-2-yl)methyl)piperazin-1-yl)benzoyl)sulfamoyl)-2-((trifluoromethyl)sulfonyl)phenyl)amino)-4-(phenylthio)butyl)-N^7-((S)-1-((2S,4R)-4-hydroxy-2-(((S)-1-(4-(4-methylthiazol-5-yl)phenyl)ethyl)carbamoyl)pyrrolidin-1-yl)-3,3-dimethyl-1-oxobutan-2-yl)-N^1-methylheptanediamide]

Molecule: (2S,4R)-1-((S)-2-(2-(2-(4-((R)-3-((4-(N-(4-(4-((4’-Chloro-4,4-dimethyl-3,4,5,6-tetrahydro-[1,1’-biphenyl]-2-yl)methyl)piperazin-1-yl)benzoyl)sulfamoyl)-2-((trifluoromethyl)sulfonyl)phenyl)amino)-4-(phenylthio)butyl)piperazin-1-yl)ethoxy)acetamido)-3,3-dimethylbutanoyl)-4-hydroxy-N-((S)-1-(4-(4-methylthiazol-5-yl)phenyl)ethyl)pyrrolidine-2-carboxamide [Compound 4a]
IC50 ([1]; read-out: IC50, reduction of MOLT-4 cell viability, MOLT-4 cells, 48 h treatment, means of at least three independent experiments (Tables 1-4)): 151 nM
